Data on nine molecules can be found in ChEMBL document CHEMBL1121508, “Synthesis of alpha-methylene-gamma-butyrolactones: a structure-activity relationship study of their allergenic power” (1980).

Structures are written as SMILES.

Common to all, as to assay type: functional
Test [1] is filed under the species Cavia porcellus. The test can be described thus: Average skin reaction in guinea pig sensitized to the sesquiterpene alantolactone. In short, it runs like this:
(§1)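 Female guinea pigs (albino Hartley and Himalayan spotted Füllingsdorf), 300–500 g, sensitized by Klečak's method. The hapten was emulsified in Freund's complete adjuvant and injected intradermally into the shaved nuchal region on alternate days, five injections in all. Skin reactions at elicitation were scored up to 3 (erythema plus swelling well beyond the test area) and 4 (necrosis or ulceration). Irritation thresholds were first set on untreated animals by the same elicitation procedure.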

For test [2], the species on record is Cavia porcellus. The test can be described thus: Average skin reaction in guinea pig sensitized to the sesquiterpene isoalantolactone. In a few lines:
as §1

Test [3] is filed under the species Cavia porcellus. The test can be described thus: Open Epicutaneous tests were performed on guinea pigs sensitized to alpha-methylene-gamma-butyrolactone. Note: test concentration or dose not given here. In a few lines:
as §1

For test [4], the species on record is Cavia porcellus. The test can be described thus: Number of guinea pigs sensitized to alpha-methylene-gamma-butyrolactone (out of 10 guinea pigs). Note: test concentration or dose not given here. In a few lines: as §1
The species named for test [5] is Cavia porcellus. The test is described as follows: Number guinea pigs sensitized to the sesquiterpene alantolactone (out of 7 guinea pigs). Note: test concentration or dose not given here. In a few lines:
as §1

The species entered for test [6] is Cavia porcellus. The test is described as follows: Number of guinea pigs sensitized to the sesquiterpene isoalantolactone (out of 8 guinea pigs). Note: test concentration or dose not given here. In short, it runs like this: as §1
The species named for test [7] is Cavia porcellus. The test is described as follows: Average skin reaction in guinea pig sensitized to alpha-methylene-gamma-butyrolactone. In a few lines:
as §1

The species named for test [8] is Cavia porcellus. The test can be described thus: Average skin reaction in guinea pig sensitized to alpha-methylene-gamma-butyrolactone (toxic). In a few lines:
as §1

The species named for test [9] is Cavia porcellus. The test can be described thus: Average skin reaction in guinea pig sensitized to the sesquiterpene alantolactone (toxic). In a few lines: as §1
Test [10] is filed under the species Cavia porcellus. The test can be described thus: Average skin reaction in guinea pig sensitized to the sesquiterpene isoalantolactone (toxic). In a few lines:
as §1

The species entered for test [11] is Cavia porcellus. The test can be described thus: Average skin reaction in guinea pig sensitized to the sesquiterpene alantolactone*-toxic. In short, it runs like this: as §1

On to `C=C1CC(c2ccccc2)(c2ccccc2)OC1=O`, for which the Average skin reaction is reported as 0.9 in the test listed under Cavia porcellus [1], 0.4 in the test listed under Cavia porcellus [2] and 0 in the test listed under Cavia porcellus [3]. Further, the No. of sensitive came out at 0 in the test listed under Cavia porcellus [4], 7 in the test filed under Cavia porcellus [5] and 5 in the test filed under Cavia porcellus [6].
`C=C1CC2(CCC(C(C)(C)C)CC2)OC1=O` (centres undefined): the Average skin reaction in the test listed under Cavia porcellus [7] is 0; in the test listed under Cavia porcellus [1], 0.8; in the test listed under Cavia porcellus [2] it was 1.1. For the same molecule, the No. of sensitive in the test filed under Cavia porcellus [4] came to 1; in the test filed under Cavia porcellus [5], 6; in the test filed under Cavia porcellus [6] it was 8.
With `C=C1CC(C)(c2ccccc2)OC1=O` (centres undefined), the values for the Average skin reaction in the test listed under Cavia porcellus [8], in the test filed under Cavia porcellus [9] and in the test listed under Cavia porcellus [10] were 0.4, 1.1 and 1.3, respectively. For the same molecule, the results for the No. of sensitive in the test listed under Cavia porcellus [4], in the test listed under Cavia porcellus [5] and in the test filed under Cavia porcellus [6] were 5, 7 and 8, respectively.
Turning to `C=C1CC2(CC3CCC2C3)OC1=O` (centres undefined), the Average skin reaction in the test filed under Cavia porcellus [7] was 0; in the test filed under Cavia porcellus [1], 0.3; in the test filed under Cavia porcellus [2], 0.2. Besides, the No. of sensitive stood at 0 in the test listed under Cavia porcellus [4], 4 in the test listed under Cavia porcellus [5] and 4 in the test listed under Cavia porcellus [6].
In the case of `C=C1CC2(CCCc3ccccc32)OC1=O` (centres undefined), the Average skin reaction in the test filed under Cavia porcellus [7] was 0.9; in the test filed under Cavia porcellus [9], 1.7; in the test listed under Cavia porcellus [10], 2. Also, the No. of sensitive in the test listed under Cavia porcellus [4] is reported as 10; in the test filed under Cavia porcellus [5] it was 7; in the test listed under Cavia porcellus [6], 8.
For `C=C1CC(c2ccccc2)OC1=O` (centres undefined), the Average skin reaction is 1.4 in the test filed under Cavia porcellus [8], 1.1 in the test listed under Cavia porcellus [9] and 1.5 in the test listed under Cavia porcellus [10]. The results for the No. of sensitive in the test listed under Cavia porcellus [4], in the test filed under Cavia porcellus [5] and in the test listed under Cavia porcellus [6] were 10, 7 and 8, respectively.
On to `C=C1CC(C(C)C)(C(C)C)OC1=O`, for which the Average skin reaction in the test listed under Cavia porcellus [7] is reported as 0; in the test filed under Cavia porcellus [11], 0.6; in the test filed under Cavia porcellus [2] it was 0.5. Further, the No. of sensitive in the test filed under Cavia porcellus [4] amounted to 0; in the test listed under Cavia porcellus [5], 6; in the test listed under Cavia porcellus [6], 6.
Take `C=C1CC(CCCCCCCCCCC)OC1=O` (centres undefined): the Average skin reaction is given as 1 in the test listed under Cavia porcellus [8], 0.9 in the test listed under Cavia porcellus [9] and 1.2 in the test listed under Cavia porcellus [10]. In addition, the No. of sensitive in the test listed under Cavia porcellus [4] came out at 10; in the test listed under Cavia porcellus [5], 7; in the test filed under Cavia porcellus [6] it was 8.
As for `C=C1C(=O)O[C@@H]2C[C@@]3(C)CCCC(=C)[C@@H]3C[C@H]12` [ISOALANTOLACTONE], the Average skin reaction in the test filed under Cavia porcellus [7] was 0; in the test listed under Cavia porcellus [1], 1.4; in the test listed under Cavia porcellus [2] it was 1.4. In addition, the No. of sensitive is reported as 0 in the test filed under Cavia porcellus [4], 7 in the test filed under Cavia porcellus [5] and 8 in the test listed under Cavia porcellus [6].
